Laboratory results from ChEMBL document CHEMBL1208767, “Synthesis and structure-activity relationship of N-(3-azabicyclo[3.1.0]hex-6-ylmethyl)-5-(2-pyridinyl)-1,3-thiazol-2-amines derivatives as NPY Y5 antagonists” (Bioorg Med Chem Lett, 2010).
≈ marks a conversion by molar mass, not a printed value.

What was measured:
[1] = molecular target: T1, Neuropeptide Y receptor type 5 (Homo sapiens, UniProt Q15761); experiment: Antagonist activity at human NPY Y5 receptor expressed in HEK293 cells assessed as inhibition of calcium level by FLIPR assay; assay type: functional, cell-based
T1 sequence (Q15761 whole entry): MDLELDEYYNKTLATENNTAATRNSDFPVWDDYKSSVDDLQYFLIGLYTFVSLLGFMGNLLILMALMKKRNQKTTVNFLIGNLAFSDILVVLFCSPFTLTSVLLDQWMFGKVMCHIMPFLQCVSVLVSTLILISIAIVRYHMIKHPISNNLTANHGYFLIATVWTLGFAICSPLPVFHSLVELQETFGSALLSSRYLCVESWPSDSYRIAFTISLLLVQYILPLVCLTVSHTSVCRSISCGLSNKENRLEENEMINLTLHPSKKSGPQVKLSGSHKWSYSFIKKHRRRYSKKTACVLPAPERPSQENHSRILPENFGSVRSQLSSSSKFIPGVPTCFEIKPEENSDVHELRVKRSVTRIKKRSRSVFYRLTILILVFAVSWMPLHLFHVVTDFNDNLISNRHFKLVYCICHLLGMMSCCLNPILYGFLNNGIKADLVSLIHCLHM
In short: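 Functional antagonism measured at the human Y5 receptor stably expressed in HEK293 cells, by FLIPR calcium read-out in 384-well format. Results expressed as fpKi. At least two replicates; each determination within 0.3 log units of the mean.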

[2] = molecular target: Cytochrome P450 3A4 (Homo sapiens, UniProt P08684); experiment: Inhibition of CYP3A4; assay type: ADME
[3] = Oral bioavailability in rat at 1 mg/kg, po by cassette dosing; assay type: ADME, organism-based; conditions: in vivo
In short: (§1)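 Rats dosed at 0.5 mg/kg iv and 1 mg/kg po.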

[4] = Ratio of drug level in brain to blood in rat at 0.5 mg/kg, iv after 1 hr by cassette dosing; assay type: ADME, organism-based; design: dose 0.5 mg/kg, route intravenous; conditions: read-out: BBR
In short: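 Rats dosed at 0.5 mg/kg iv; brain and blood levels taken 1 h after iv dosing.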

[5] = molecular target: Cytochrome P450 2C9 (Homo sapiens, UniProt P11712); experiment: Inhibition of CYP2C9; assay type: ADME
[6] = molecular target: T2, Cytochrome P450 1A2 (Homo sapiens, UniProt P05177); experiment: Inhibition of CYP1A2; assay type: ADME
T2 sequence (P05177 whole entry): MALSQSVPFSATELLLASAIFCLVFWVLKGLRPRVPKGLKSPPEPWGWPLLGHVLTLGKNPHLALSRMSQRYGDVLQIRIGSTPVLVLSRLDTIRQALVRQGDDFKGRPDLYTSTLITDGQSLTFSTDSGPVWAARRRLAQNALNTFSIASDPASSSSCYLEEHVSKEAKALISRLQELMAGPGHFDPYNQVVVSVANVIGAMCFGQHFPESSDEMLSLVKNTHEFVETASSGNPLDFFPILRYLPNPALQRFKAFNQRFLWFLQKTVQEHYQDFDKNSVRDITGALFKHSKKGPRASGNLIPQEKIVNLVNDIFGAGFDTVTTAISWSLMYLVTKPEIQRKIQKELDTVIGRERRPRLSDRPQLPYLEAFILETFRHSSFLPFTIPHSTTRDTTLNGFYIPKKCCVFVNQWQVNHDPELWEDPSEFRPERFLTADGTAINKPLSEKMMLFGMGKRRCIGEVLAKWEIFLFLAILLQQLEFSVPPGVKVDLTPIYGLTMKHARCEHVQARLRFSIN

[7] = Solubility of the compound by high throughput chemiluminescent nitrogen detection method; assay type: physicochemical
[8] = molecular target: Cytochrome P450 2C19 (Homo sapiens, UniProt P33261); experiment: Inhibition of CYP2C19; assay type: ADME
[9] = Blood clearance in rat at 0.5 mg/kg, iv and 1 mg/kg, po by cassette dosing; assay type: ADME, organism-based; in short: as §1
[10] = system: Rattus norvegicus; experiment: Whole blood binding in rat at 0.5 mg/kg, iv and 1 mg/kg, po by equilibrium dialysis assay; assay type: ADME, organism-based; conditions: in vivo
[11] = molecular target: Voltage-gated inwardly rectifying potassium channel KCNH2 (Homo sapiens, UniProt Q12809); experiment: Inhibition of human ERG
[12] = molecular target: T3, Neuropeptide Y receptor type 2 (Homo sapiens, UniProt P49146); experiment: Antagonist activity at human NPY Y2 receptor expressed in HEK293 cells assessed as inhibition of calcium level by FLIPR assay; assay type: functional, cell-based
T3 sequence (P49146 whole entry): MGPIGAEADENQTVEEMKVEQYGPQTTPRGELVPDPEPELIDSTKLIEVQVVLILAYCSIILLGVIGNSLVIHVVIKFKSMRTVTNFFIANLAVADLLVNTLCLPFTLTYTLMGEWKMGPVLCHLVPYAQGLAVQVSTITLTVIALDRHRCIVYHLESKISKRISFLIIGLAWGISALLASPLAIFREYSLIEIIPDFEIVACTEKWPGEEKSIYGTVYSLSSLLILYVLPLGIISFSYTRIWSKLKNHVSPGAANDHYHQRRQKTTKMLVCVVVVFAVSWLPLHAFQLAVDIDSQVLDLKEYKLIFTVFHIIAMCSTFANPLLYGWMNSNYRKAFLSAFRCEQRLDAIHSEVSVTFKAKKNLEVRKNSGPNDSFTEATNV

[13] = molecular target: T4, Neuropeptide Y receptor type 1 (Homo sapiens, UniProt P25929); experiment: Antagonist activity at human NPY Y1 receptor expressed in HEK293 cells assessed as inhibition of calcium level by FLIPR assay; assay type: functional, cell-based
T4 sequence (P25929 whole entry): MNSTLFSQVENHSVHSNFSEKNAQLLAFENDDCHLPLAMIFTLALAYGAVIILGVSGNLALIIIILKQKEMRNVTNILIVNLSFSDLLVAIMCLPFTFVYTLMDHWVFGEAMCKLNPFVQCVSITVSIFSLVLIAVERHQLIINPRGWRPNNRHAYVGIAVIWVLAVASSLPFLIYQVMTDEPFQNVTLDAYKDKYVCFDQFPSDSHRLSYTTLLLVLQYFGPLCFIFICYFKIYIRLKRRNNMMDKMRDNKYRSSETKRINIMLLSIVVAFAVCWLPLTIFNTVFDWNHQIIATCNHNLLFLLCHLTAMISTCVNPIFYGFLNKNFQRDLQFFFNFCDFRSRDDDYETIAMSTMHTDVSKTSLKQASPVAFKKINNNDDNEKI

Chain of Cytochrome P450 3A4 (P08684 whole entry): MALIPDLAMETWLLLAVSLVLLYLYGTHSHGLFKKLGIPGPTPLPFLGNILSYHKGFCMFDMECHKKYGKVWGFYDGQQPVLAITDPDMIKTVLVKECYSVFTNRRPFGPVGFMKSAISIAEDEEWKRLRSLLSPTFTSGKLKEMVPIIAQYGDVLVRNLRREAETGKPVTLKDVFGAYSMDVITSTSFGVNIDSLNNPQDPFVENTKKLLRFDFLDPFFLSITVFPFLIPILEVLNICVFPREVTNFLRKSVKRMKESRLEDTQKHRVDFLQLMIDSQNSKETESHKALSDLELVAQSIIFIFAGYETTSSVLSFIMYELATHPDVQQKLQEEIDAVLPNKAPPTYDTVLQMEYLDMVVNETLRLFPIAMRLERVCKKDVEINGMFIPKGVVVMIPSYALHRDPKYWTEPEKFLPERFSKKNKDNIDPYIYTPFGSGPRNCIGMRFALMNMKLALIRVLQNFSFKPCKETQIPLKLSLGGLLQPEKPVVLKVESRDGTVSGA
Chain of Cytochrome P450 2C9 (P11712 whole entry): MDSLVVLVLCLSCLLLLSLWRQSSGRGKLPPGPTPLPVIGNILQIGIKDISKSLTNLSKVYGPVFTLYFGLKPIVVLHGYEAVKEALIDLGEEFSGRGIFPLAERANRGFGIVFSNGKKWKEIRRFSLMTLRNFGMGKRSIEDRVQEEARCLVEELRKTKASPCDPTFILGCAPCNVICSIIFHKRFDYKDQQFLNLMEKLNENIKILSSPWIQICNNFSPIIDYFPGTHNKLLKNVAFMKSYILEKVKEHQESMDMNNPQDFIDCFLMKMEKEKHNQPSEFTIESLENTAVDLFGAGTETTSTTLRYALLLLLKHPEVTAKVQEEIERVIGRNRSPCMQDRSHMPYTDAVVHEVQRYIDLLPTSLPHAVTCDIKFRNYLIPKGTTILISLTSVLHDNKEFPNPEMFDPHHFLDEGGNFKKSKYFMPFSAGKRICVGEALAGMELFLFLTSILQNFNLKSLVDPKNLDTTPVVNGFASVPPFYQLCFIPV
Chain of Cytochrome P450 2C19 (P33261 whole entry): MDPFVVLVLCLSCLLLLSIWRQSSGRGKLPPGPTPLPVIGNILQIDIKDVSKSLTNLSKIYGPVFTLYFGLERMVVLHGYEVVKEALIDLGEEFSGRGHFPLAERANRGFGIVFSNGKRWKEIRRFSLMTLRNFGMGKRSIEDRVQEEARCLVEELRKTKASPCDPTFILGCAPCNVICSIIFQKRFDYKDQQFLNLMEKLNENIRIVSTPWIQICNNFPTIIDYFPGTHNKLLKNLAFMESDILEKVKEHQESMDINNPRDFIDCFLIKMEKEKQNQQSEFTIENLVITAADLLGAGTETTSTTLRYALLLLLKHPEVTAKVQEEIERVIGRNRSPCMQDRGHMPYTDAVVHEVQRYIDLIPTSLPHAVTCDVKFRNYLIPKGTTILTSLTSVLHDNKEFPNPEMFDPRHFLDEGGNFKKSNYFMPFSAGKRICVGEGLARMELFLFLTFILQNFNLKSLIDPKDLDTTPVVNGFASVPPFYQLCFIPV
Chain of Voltage-gated inwardly rectifying potassium channel KCNH2 (Q12809 whole entry): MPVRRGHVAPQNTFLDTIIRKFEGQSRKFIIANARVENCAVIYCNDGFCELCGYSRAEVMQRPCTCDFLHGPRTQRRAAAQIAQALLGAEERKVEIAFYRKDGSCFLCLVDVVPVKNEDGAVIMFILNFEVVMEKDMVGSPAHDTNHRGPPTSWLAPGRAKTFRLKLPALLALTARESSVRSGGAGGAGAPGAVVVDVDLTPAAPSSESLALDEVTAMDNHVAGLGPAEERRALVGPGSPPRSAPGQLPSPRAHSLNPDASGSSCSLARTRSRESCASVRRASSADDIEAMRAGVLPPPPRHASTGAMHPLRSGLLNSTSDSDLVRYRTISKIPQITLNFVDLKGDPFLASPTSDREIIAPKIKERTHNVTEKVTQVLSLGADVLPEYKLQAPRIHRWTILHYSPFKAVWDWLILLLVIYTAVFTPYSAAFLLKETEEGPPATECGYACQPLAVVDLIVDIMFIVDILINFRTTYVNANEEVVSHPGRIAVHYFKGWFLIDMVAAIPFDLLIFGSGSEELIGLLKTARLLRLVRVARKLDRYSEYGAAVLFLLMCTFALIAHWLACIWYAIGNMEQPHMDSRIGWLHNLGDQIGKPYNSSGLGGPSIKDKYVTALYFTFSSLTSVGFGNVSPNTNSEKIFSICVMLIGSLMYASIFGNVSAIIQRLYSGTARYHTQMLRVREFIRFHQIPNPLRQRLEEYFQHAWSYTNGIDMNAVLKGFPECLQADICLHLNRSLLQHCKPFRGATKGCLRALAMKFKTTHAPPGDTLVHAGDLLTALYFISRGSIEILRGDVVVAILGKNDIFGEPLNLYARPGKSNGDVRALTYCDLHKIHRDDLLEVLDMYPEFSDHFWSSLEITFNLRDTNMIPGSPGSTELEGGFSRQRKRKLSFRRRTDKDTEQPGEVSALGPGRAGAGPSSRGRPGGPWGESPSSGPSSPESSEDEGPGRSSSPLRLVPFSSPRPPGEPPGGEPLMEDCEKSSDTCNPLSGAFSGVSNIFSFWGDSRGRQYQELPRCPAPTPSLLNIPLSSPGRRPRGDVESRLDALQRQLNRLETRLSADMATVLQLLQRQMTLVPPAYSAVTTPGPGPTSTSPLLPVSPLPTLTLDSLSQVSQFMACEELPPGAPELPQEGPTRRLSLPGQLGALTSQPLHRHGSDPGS

SMILES	Ki [1]	also measured
O=C(c1ccncc1)N1C[C@@H]2[C@H](CNc3nc(-c4ccccn4)cs3)[C@@H]2C1	50.1 nM	
CC(=O)N1C[C@@H]2[C@H](CNc3nc(-c4ccccn4)cs3)[C@@H]2C1	2510 nM	
CC(C)C(=O)N1C[C@@H]2[C@H](CNc3nc(-c4ccccn4)cs3)[C@@H]2C1	2.51 nM	IC50 [2]: ≥ 7 µM; bioavailability [3]: 6%; Kp at 1 h [4]: 0.7; IC50 [5]: ≥ 7 µM; IC50 [6]: ≥ 7 µM; solubility [7]: 120 µg/mL (≈ 350 µM); IC50 [8]: ≥ 7 µM; clearance [9]: 137 mL/min/kg
O=C(c1ccccc1)N1C[C@@H]2[C@@H](CNc3nc(-c4ccccn4)cs3)[C@@H]2C1	12.6 nM	
O=C(c1ccccc1)N1C[C@@H]2[C@H](CNc3nc(-c4ccccn4)cs3)[C@@H]2C1	2.51 nM	
O=C(c1cccc(F)c1)N1C[C@@H]2[C@H](CNc3nc(-c4ccccn4)cs3)[C@@H]2C1	1 nM	
O=C(c1cc(F)cc(F)c1)N1C[C@@H]2[C@H](CNc3nc(-c4ccccn4)cs3)[C@@H]2C1	1.58 nM	
O=C(c1cccnc1)N1C[C@@H]2[C@H](CNc3nc(-c4ccccn4)cs3)[C@@H]2C1	5.01 nM	
O=C(Cc1ccccc1)N1C[C@@H]2[C@@H](CNc3nc(-c4ccccn4)cs3)[C@@H]2C1	1 nM	
O=C(Cc1ccccc1)N1C[C@@H]2[C@H](CNc3nc(-c4ccccn4)cs3)[C@@H]2C1	1 nM	
CC(C(=O)N1C[C@@H]2[C@H](CNc3nc(-c4ccccn4)cs3)[C@@H]2C1)c1ccccc1 (stereo partly drawn)	0.398 nM	
O=C(N1C[C@@H]2[C@H](CNc3nc(-c4ccccn4)cs3)[C@@H]2C1)C1(c2ccccc2)CC1	0.794 nM	
O=C(CCc1ccccc1)N1C[C@@H]2[C@@H](CNc3nc(-c4ccccn4)cs3)[C@@H]2C1	6.31 nM	
O=C(CCc1ccccc1)N1C[C@@H]2[C@H](CNc3nc(-c4ccccn4)cs3)[C@@H]2C1	0.631 nM	
CC(C(=O)N1C[C@@H]2[C@H](CNc3nc(-c4ccccn4)cs3)[C@@H]2C1)C(C)c1ccccc1 (stereo partly drawn)	5.01 nM	
O=C([C@H]1C[C@@H]1c1ccccc1)N1C[C@@H]2[C@H](CNc3nc(-c4ccccn4)cs3)[C@@H]2C1	0.794 nM	
O=C(C1CCOC1)N1C[C@@H]2[C@H](CNc3nc(-c4ccccn4)cs3)[C@@H]2C1 (stereo partly drawn)	7.94 nM	IC50 [2]: > 10 µM; bioavailability [3]: 15%; Activity [10]: 74%; IC50 [11]: 2000 nM; Kp at 1 h [4]: < 0.5; IC50 [5]: > 10 µM; IC50 [6]: > 10 µM; IC50 [8]: > 10 µM; clearance [9]: 98 mL/min/kg
O=C(C1CCCO1)N1C[C@@H]2[C@H](CNc3nc(-c4ccccn4)cs3)[C@@H]2C1 (stereo partly drawn)	5.01 nM	
O=C(C1CCOCC1)N1C[C@@H]2[C@H](CNc3nc(-c4ccccn4)cs3)[C@@H]2C1	31.6 nM	
c1ccc(-c2csc(NC[C@H]3[C@@H]4CNC[C@@H]43)n2)nc1	1000 nM	
CC(C)CN1C[C@@H]2[C@H](CNc3nc(-c4ccccn4)cs3)[C@@H]2C1	3.98 nM	
c1ccc(CN2C[C@@H]3[C@H](CNc4nc(-c5ccccn5)cs4)[C@@H]3C2)cc1	1.58 nM	
Cc1cc(C)cc(CN2C[C@@H]3[C@H](CNc4nc(-c5ccccn5)cs4)[C@@H]3C2)c1	3.98 nM	
Fc1cc(F)cc(CN2C[C@@H]3[C@H](CNc4nc(-c5ccccn5)cs4)[C@@H]3C2)c1	0.631 nM	
CC(c1ccccc1)N1C[C@@H]2[C@H](CNc3nc(-c4ccccn4)cs3)[C@@H]2C1 (stereo partly drawn)	1.26 nM	
FC(F)(F)c1ccc(Nc2nc(-c3ccccn3)cs2)cc1	15.8 nM	Ki [12]: > 31.6 µM; bioavailability [3]: 30%; Ki [13]: > 31.6 µM; Kp at 1 h [4]: 4.2; IC50 [6]: < 0.1 µM
